Results as given in ChEMBL document CHEMBL4425120, “N1-Azinylsulfonyl-1H-indoles: 5-HT6 Receptor Antagonists with Procognitive and Antidepressant-Like Properties” (ACS Med Chem Lett, 2016).

Legend:
[1] = Drug uptake in Wistar rat brain at 3 mg/kg, ip after 30 mins by LC-MS/MS analysis; format: ADME, organism-based; details: read-out: Drug uptake
In short: (§1)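 Male Wistar rats received a single 3 mg/kg i.p. dose. Brain and plasma drug levels were measured at 15, 30 and 90 min after dosing. Brain level is expressed as ng/g tissue, alongside the brain-to-plasma concentration ratio.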

[2] = target: 5-hydroxytryptamine receptor 7 (Homo sapiens, UniProt P34969); experiment: Displacement of [3H]-5-CT from human 5-HT7B receptor expressed in HEK293 cells by microbeta liquid scintillation counting; format: cell-based
Chain of 5-hydroxytryptamine receptor 7 (P34969 whole entry): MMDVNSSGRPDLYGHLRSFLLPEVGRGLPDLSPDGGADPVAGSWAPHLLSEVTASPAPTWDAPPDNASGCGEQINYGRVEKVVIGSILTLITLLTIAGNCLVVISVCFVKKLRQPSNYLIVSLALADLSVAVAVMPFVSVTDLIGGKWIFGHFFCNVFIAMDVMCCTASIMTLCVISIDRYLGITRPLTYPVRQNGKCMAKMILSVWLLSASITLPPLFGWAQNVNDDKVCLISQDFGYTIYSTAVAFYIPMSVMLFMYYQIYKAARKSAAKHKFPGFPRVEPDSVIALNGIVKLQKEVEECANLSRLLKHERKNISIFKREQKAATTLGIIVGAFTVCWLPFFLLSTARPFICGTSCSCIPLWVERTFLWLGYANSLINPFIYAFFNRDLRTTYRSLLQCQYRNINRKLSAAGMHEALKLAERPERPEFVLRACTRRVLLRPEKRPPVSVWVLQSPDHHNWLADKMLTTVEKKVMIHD
In short: (§2)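 Ki values reported as the mean of two independent radioligand binding experiments.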

[3] = target: 5-hydroxytryptamine receptor 2A (Homo sapiens, UniProt P28223); experiment: Displacement of [3H]-Ketanserin from human 5-HT2A receptor expressed in HEK293 cells by microbeta liquid scintillation counting; format: cell-based; in short: as §2
Chain of 5-hydroxytryptamine receptor 2A (P28223 whole entry): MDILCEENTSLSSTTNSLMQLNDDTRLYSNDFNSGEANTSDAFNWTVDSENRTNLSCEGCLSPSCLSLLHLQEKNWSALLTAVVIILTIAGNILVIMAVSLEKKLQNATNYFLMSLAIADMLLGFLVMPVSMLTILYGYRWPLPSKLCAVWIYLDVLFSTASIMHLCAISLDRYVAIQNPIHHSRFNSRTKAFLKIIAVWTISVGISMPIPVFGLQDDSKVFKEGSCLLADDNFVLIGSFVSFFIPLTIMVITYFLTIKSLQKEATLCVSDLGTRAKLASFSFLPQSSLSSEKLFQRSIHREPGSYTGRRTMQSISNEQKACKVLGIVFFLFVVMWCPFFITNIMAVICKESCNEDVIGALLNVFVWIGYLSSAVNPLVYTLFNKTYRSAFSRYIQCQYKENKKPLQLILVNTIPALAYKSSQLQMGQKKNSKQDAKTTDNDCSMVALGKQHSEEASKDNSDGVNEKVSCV

[4] = Mutagenicity in Salmonella typhimurium TA1537 at 0.2 to 16 ug/ml after 48 hrs by Ames test; format: toxicity; details: salmonella enterica subsp. enterica serovar typhimurium
[5] = target: T1, 5-hydroxytryptamine receptor 6 (Homo sapiens, UniProt P50406); experiment: Antagonist activity at human recombinant 5-HT6 receptor expressed in CHO cells assessed as inhibition of serotonin-induced intracellular cAMP accumulation after 30 mins by HTRF assay; format: functional, cell-based
T1 sequence (P50406 whole entry): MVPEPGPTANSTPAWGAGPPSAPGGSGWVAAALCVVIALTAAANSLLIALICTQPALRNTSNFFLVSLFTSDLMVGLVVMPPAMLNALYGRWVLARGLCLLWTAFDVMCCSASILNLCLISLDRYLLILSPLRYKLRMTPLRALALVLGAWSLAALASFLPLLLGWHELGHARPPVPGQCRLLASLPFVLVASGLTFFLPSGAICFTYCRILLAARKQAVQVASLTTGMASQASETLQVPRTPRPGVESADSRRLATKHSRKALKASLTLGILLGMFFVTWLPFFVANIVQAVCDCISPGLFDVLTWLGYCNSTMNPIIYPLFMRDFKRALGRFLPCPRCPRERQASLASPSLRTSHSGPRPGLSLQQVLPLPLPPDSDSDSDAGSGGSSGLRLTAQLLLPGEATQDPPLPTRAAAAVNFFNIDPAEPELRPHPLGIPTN

Homo sapiens [6] = species on record: Homo sapiens; experiment: Selectivity ratio of Ki for human 5-HT7B receptor expressed in HEK293 cells to Ki for human 5-HT6 receptor expressed in HEK293 cells; format: cell-based
[7] = Mutagenicity in Salmonella typhimurium TA100 at 0.2 to 16 ug/ml after 48 hrs by Ames test; format: toxicity; details: salmonella enterica subsp. enterica serovar typhimurium
Rattus norvegicus = experiment: Cognitive enhancing effect in ip dosed Sprague-Dawley rat assessed as reversal of PCP induced memory deficit administered 1 hour and 15 mins before familiarization phase by novel object recognition test; format: functional; details: for minimal effective dose: read-out: MED
In short: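 Memory deficit induced with PCP in rats. Test and reference agents were given i.p., and the reversal of the deficit in novel-object recognition was scored. Data are mean ± SEM, n = 7–12 animals per group, compared against the vehicle and PCP groups.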

D(2) dopamine receptor = D(2) dopamine receptor (Homo sapiens, UniProt P14416); experiment: Displacement of [3H]-Raclopride from human D2L receptor expressed in HEK293 cells by microbeta liquid scintillation counting; format: cell-based; in short: as §2
Homo sapiens [8] = species on record: Homo sapiens; experiment: Selectivity ratio of Ki for human D2L receptor expressed in HEK293 cells to Ki for human 5-HT6 receptor expressed in HEK293 cells; format: cell-based
[9] = target: T1, 5-hydroxytryptamine receptor 6; experiment: Displacement of [3H]-LSD from human 5-HT6 receptor expressed in HEK293 cells by microbeta liquid scintillation counting; format: cell-based; in short: as §2
[10] = Ratio of drug level in Wistar rat brain to plasma at 3 mg/kg, ip after 15 to 90 mins by LC-MS/MS analysis; format: ADME, organism-based; details: read-out: BPR; in short: as §1
Cytochrome P450 2C19 = Cytochrome P450 2C19 (Homo sapiens, UniProt P33261); experiment: Inhibition of human CYP2C19 expressed in supersomes assessed as perazine N-demethylation after 15 mins by HPLC analysis; format: ADME
Chain of Cytochrome P450 2C19 (P33261 whole entry): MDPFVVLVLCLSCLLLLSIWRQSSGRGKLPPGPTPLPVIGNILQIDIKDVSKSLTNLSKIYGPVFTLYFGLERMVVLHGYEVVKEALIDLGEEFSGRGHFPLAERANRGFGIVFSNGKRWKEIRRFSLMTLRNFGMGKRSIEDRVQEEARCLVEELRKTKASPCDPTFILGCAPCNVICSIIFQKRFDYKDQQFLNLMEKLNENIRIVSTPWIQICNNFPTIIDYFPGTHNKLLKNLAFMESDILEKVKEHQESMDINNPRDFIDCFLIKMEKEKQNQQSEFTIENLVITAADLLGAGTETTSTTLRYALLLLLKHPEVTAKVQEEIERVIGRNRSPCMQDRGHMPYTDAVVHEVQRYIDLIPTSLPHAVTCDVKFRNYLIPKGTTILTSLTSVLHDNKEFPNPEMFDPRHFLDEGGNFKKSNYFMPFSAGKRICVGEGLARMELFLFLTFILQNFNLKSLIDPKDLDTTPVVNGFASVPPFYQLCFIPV

Homo sapiens [11] = species on record: Homo sapiens; experiment: Selectivity ratio of Ki for human 5-HT2A receptor expressed in HEK293 cells to Ki for human 5-HT6 receptor expressed in HEK293 cells; format: cell-based
[12] = target: Alpha-2C adrenergic receptor (Homo sapiens) (UniProt P18825); experiment: Displacement of [3H]RX 821002 from human recombinant adrenergic alpha 2C receptor expressed in CHO cells after 60 mins by scintillation counting; format: cell-based
Chain of Alpha-2C adrenergic receptor (Homo sapiens) (P18825 whole entry): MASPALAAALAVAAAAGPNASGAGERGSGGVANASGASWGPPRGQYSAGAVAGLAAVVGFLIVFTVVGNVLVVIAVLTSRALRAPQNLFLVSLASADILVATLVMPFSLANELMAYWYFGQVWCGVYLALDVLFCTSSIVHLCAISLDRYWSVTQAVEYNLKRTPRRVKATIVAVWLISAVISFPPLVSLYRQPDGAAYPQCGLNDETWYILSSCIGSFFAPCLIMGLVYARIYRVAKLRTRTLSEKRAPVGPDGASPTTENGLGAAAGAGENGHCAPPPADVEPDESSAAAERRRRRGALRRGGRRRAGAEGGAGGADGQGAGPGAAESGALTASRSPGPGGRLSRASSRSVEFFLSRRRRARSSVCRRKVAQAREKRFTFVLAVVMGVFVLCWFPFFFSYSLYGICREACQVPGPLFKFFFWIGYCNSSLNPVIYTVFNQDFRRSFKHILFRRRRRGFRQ

[13] = Mutagenicity in Salmonella typhimurium TA1535 at 0.2 to 16 ug/ml after 48 hrs by Ames test; format: toxicity; details: salmonella enterica subsp. enterica serovar typhimurium
Homo sapiens [14] = species on record: Homo sapiens; experiment: Selectivity ratio of Ki for human 5-HT1A receptor expressed in HEK293 cells to Ki for human 5-HT6 receptor expressed in HEK293 cells; format: cell-based
[15] = target: Muscarinic acetylcholine receptor M1 (Homo sapiens) (UniProt P11229); experiment: Displacement of [3H]pirenzepine from human recombinant muscarinic M1 receptor expressed in CHO cells after 60 mins by scintillation counting; format: cell-based
Chain of Muscarinic acetylcholine receptor M1 (Homo sapiens) (P11229 whole entry): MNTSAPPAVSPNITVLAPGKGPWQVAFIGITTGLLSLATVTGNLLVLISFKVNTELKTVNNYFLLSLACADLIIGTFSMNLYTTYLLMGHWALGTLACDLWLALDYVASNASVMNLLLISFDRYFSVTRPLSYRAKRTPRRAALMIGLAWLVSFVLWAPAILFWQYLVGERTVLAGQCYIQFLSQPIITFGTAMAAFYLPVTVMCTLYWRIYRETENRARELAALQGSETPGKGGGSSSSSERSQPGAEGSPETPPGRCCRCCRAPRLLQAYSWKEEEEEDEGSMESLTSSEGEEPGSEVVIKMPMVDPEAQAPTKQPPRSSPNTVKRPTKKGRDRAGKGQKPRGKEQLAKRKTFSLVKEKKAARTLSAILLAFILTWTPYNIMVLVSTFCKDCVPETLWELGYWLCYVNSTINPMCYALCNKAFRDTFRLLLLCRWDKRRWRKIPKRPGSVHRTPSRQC

[16] = Solubility of the compound at pH 7.4; format: physicochemical; details: buffer
[17] = Intrinsic clearance in rat liver microsomes at 20 uM after 15 mins in presence of NADPH-regenerating system by UPLC/MS analysis; format: ADME, Microsome; details: read-out: CLH
[18] = target: Histamine H1 receptor (Homo sapiens) (UniProt P35367); experiment: Displacement of [3H]pyrilamine from human recombinant histamine H1 receptor expressed in HEK293 cells after 60 mins by scintillation counting.; format: cell-based
Chain of Histamine H1 receptor (Homo sapiens) (P35367 whole entry): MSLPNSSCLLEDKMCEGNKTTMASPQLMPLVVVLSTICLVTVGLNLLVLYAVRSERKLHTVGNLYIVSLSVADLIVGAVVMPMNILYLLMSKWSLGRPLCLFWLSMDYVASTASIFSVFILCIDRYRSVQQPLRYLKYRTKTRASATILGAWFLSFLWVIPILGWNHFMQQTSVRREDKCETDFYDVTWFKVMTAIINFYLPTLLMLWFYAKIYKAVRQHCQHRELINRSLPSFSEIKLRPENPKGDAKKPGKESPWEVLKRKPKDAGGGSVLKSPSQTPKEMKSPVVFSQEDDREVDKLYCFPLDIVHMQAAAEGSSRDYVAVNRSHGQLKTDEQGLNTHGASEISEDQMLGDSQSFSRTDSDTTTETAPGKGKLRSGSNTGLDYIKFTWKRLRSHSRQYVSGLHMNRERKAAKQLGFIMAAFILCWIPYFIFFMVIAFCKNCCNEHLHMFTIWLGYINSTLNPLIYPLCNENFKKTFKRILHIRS

Cytochrome P450 2C9 = Cytochrome P450 2C9 (Homo sapiens, UniProt P11712); experiment: Inhibition of human CYP2C9 expressed in supersomes assessed as diclofenac 4'-hydroxylation after 15 mins by HPLC analysis; format: ADME
Chain of Cytochrome P450 2C9 (P11712 whole entry): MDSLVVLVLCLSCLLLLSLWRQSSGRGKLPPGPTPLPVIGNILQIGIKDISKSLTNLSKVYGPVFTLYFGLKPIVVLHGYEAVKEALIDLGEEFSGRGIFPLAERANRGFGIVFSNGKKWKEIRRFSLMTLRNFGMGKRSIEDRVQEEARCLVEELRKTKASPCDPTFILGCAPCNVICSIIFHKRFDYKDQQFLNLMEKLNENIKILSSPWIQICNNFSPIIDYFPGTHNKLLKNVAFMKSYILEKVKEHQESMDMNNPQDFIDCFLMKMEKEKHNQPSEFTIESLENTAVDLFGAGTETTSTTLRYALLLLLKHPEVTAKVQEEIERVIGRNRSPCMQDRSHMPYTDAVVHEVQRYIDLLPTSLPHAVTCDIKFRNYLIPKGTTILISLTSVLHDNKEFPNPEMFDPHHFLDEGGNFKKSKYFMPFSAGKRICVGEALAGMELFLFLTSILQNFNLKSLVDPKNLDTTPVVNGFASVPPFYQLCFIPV

[19] = target: Sodium-dependent serotonin transporter (Homo sapiens) (UniProt P31645); experiment: Displacement of [3H]imipramine from human recombinant SERT expressed in CHO cells after 60 mins by scintillation counting; format: cell-based
Chain of Sodium-dependent serotonin transporter (Homo sapiens) (P31645 whole entry, looked up): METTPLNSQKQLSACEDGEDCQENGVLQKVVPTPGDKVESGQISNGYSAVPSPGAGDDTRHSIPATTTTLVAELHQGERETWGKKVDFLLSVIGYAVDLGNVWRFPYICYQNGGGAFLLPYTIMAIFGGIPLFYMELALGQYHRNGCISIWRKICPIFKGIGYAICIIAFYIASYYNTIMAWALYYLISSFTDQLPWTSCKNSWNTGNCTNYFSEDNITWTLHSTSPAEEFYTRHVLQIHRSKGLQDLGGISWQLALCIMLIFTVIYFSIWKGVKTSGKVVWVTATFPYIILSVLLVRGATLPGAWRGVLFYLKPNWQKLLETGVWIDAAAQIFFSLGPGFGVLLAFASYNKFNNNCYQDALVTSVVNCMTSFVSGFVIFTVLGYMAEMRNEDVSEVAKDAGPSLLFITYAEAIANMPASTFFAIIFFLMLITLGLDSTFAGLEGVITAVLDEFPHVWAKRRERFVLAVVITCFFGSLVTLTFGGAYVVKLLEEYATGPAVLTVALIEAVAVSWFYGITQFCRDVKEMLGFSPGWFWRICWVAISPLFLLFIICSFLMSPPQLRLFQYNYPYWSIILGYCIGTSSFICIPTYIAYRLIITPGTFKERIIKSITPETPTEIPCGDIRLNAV

[20] = target: T2, 5-hydroxytryptamine receptor 1A (Homo sapiens, UniProt P08908); experiment: Displacement of [3H]-8-OH-DPAT from human 5-HT1A receptor expressed in HEK293 cells by microbeta liquid scintillation counting; format: cell-based; in short: as §2
T2 sequence (P08908 whole entry): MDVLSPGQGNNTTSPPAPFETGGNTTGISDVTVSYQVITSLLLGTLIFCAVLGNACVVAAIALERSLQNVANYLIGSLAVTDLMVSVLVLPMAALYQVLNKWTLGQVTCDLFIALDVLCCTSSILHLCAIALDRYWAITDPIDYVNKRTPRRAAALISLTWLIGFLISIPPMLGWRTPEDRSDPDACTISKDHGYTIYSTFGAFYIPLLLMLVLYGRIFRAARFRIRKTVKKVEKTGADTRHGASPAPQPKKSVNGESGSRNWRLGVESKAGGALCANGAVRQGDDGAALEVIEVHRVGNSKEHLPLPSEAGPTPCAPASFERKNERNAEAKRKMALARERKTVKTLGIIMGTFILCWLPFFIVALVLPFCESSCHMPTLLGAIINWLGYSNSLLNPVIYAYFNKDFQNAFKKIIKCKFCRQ

[21] = target: Adrenergic receptor alpha-1 (Rattus norvegicus) (UniProt P15823+P23944+P43140); experiment: Displacement of [3H]prazosin from rat cerebral cortex adrenergic alpha 1 receptor after 60 mins by scintillation counting
D(3) dopamine receptor = D(3) dopamine receptor (Homo sapiens, UniProt P35462); experiment: Displacement of [3H]-methyl-spiperone from human recombinant dopamine D3 receptor expressed in CHO cells after 60 mins by scintillation counting; format: cell-based
Chain of D(3) dopamine receptor (P35462 whole entry): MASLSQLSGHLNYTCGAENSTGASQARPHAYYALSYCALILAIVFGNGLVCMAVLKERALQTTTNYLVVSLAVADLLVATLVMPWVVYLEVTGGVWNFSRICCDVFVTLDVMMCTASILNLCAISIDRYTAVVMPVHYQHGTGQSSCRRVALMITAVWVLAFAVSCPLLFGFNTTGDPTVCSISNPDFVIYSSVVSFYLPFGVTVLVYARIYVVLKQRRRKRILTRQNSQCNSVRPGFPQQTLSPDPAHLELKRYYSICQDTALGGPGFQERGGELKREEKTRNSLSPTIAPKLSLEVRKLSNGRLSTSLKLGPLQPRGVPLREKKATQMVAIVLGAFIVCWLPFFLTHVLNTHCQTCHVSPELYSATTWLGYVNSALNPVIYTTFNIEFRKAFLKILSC

[22] = target: Voltage-gated inwardly rectifying potassium channel KCNH2 (Homo sapiens, UniProt Q12809); experiment: Displacement of [3H]Dofetilide from human recombinant ERG expressed in HEK293 cells at 10 to 50 uM after 60 mins by scintillation counting; format: cell-based; details: hek293, 1 h
[23] = Mutagenicity in Salmonella typhimurium TA98 at 0.2 to 16 ug/ml after 48 hrs by Ames test; format: toxicity; details: salmonella enterica subsp. enterica serovar typhimurium
[24] = Solubility of the compound at pH 2; format: physicochemical; details: buffer

SMILES | concentration at 0.5 h [1] [ng/g] | Ki [2] [µM] | Ki [3] [nM] | Activity [4] | Kb [5] [nM] | Ratio Ki (Homo sapiens [6]) | Activity [7] | Activity (Rattus norvegicus) | minimal effective dose (Rattus norvegicus) [mg/kg] | Ki (D(2) dopamine receptor) [nM] | Ratio Ki (Homo sapiens [8]) | Ki [9] [nM] | Kp [10] | IC50 (Cytochrome P450 2C19) [µM] | Ratio Ki (Homo sapiens [11]) | inhibition [12] [%] | Activity [13] | Ratio Ki (Homo sapiens [14]) | inhibition [15] [%] | solubility [16] [µg/mL] | also measured
COc1ccc2c(c1)c(C1=CCNCC1)cn2S(=O)(=O)c1ccc2cccnc2c1 | 21.9 | 6.25 | 1000 | Non-Toxic | 4.4 | 70 | Non-Toxic | Dose-dependent effect | 1 | 240 | 70 | 2 | 0.1 to 0.6 | > 100 | 70 | 18 | Non-Toxic | 70 | 11 | > 5000 | microsomal CLint at 20 µM [17]: 18 µL/min/mg; inhibition [18]: 9%; IC50 (Cytochrome P450 2C9): > 100 µM; inhibition [19]: 4%; Ki [20]: 5.04 µM; inhibition [21]: 41%; Ki (D(3) dopamine receptor): 32 nM; inhibition (INH) [22]: Not Active; Activity [23]: Non-Toxic; solubility [24]: > 5000 µg/mL
COc1ccc2c(c1)c(C1=CCNCC1)cn2S(=O)(=O)c1cncc2ccccc12 | 18.6 | 7.83 | 3350 | Non-Toxic | 5.6 | 70 | Non-Toxic | Dose-dependent effect | 1 | 3320 | 70 | 3 | 0.1 to 0.6 | > 100 | 70 | 21 | Non-Toxic | 70 | 0 | > 5000 | microsomal CLint at 20 µM [17]: 10 µL/min/mg; inhibition [18]: 15%; IC50 (Cytochrome P450 2C9): > 100 µM; inhibition [19]: 6%; Ki [20]: 5.01 µM; inhibition [21]: 40%; Ki (D(3) dopamine receptor): 150 nM; inhibition (INH) [22]: Not Active; Activity [23]: Non-Toxic; solubility [24]: > 5000 µg/mL
